Test results taken from ChEMBL document CHEMBL4118269 (J Med Chem, 2018).

Assays:
[1] = Half life in human liver microsomes at 1 uM preincubated for 5 mins followed by NADPH addition measured up to 45 mins by LC-MS/MS analysis; format: ADME, microsome; conditions: 0.75 h
In short: (§1)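 Pooled liver microsomes (0.5 mg/mL; male CD-1 mouse, male Sprague Dawley rat, or mixed-gender human) with 1 μM compound in 100 mM potassium phosphate pH 7.4, 3 mM MgCl2, 37 °C with shaking. 5 min preincubation, then 1 mM NADPH. Aliquots at 0, 3, 7, 15, 25, 45 min quenched in cold CH3CN with carbamazepine internal standard, then LC/MS/MS. Triplicate; T1/2 = ln2/k from the slope of ln % remaining versus time.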

[2] = Half life in CD-1 mouse liver microsomes at 1 uM preincubated for 5 mins followed by NADPH addition measured up to 45 mins by LC-MS/MS analysis; format: ADME, microsome; conditions: 0.75 h; in short: as §1
in vitro [3] = conditions: CD-1, mouse, liver microsomes
in vitro [4] = conditions: Sprague-Dawley, rat, liver microsomes
[5] = target: Lanosterol 14-alpha demethylase (Aspergillus) (UniProt B8NUK6+Q9P8R0+G4WW85); experiment: Inhibition of Aspergillus fumigatus CYP51 assessed as reduction in [3-3H]eburicol 14alpha-demethylation at 0.75 uM preincubated for 60 secs followed by NADPH addition measured after 60 mins by RP-HPLC analysis relative to control
In short: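 E. coli-expressed, purified CYP51 (0.5 μM) with rat NADPH-P450 reductase (1.0 μM), 100 μM dilauroylphosphatidylcholine, isocitrate dehydrogenase/isocitrate NADPH regeneration, in 50 mM K phosphate pH 7.2 with 10% glycerol and 0.1% Triton X-100. [3-3H]eburicol 25 μM final, inhibitor 0.75 μM final (1.5:1:50 inhibitor:enzyme:substrate), 37 °C. Started with 100 μM NADPH, 60 min, EtOAc extraction, radio-HPLC. Percent inhibition, triplicate, mean ± SD.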

in vitro [6] = conditions: human, liver microsomes
[7] = target: T1, Lanosterol 14-alpha demethylase (Aspergillus, UniProt B8NUK6+G4WW85+Q9P8R0); experiment: Binding affinity to Aspergillus fumigatus CYP51 by spectral titration method; conditions: read-out: Kd(app)
T1 sequence (B8NUK6 whole entry): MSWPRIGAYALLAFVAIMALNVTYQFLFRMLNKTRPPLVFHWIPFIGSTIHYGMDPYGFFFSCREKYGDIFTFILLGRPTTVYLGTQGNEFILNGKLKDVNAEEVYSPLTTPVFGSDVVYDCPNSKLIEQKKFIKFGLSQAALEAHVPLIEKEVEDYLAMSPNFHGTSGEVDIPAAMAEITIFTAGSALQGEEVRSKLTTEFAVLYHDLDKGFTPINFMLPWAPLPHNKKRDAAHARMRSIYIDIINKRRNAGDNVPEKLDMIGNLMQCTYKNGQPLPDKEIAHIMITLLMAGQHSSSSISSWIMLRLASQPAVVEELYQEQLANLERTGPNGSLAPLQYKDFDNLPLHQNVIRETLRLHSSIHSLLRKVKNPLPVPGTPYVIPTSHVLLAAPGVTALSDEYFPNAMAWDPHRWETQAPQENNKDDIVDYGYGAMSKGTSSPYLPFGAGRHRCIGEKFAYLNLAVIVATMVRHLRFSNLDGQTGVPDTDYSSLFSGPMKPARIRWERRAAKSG
T1 sequence (Q9P8R0 whole entry): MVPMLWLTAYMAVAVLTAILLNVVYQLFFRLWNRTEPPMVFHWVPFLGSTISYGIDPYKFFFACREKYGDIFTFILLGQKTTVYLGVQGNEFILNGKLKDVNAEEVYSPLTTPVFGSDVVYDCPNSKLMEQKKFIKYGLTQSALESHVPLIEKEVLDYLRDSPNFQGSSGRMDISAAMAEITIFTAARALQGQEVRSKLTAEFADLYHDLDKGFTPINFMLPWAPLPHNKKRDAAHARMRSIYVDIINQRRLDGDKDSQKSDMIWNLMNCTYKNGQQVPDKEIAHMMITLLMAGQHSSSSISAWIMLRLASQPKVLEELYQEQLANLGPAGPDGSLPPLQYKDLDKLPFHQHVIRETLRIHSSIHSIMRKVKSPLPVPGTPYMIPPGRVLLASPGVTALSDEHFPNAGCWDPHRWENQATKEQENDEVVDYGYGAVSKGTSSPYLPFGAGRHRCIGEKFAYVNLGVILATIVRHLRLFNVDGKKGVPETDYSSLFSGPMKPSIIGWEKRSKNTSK
T1 sequence (G4WW85 whole entry): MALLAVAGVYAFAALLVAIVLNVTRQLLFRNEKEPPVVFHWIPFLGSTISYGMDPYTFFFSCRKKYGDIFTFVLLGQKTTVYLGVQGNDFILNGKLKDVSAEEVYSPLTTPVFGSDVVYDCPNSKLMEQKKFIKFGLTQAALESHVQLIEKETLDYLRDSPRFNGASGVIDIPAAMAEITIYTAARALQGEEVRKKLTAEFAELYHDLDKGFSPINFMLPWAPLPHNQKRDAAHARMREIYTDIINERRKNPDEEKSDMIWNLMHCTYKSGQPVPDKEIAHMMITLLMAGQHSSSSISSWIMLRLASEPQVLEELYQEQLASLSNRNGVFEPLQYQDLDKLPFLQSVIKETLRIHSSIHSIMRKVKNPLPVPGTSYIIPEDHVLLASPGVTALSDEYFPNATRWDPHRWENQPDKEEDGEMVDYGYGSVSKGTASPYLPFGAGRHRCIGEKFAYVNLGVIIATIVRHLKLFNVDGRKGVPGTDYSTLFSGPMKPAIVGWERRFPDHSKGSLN
In short: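 Purified CYP51 at 0.5 μM in 5 cm path cuvettes, titrated from 0.2 mM DMSO stocks over 0.1–0.8 μM ligand. Type II red shift of the Soret band (417 to 424 nm) followed as ΔA (Amax−Amin) in difference spectra. Kd obtained by fitting to the quadratic tight-binding equation using total ligand and enzyme concentrations.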

[8] = Half life in Sprague-Dawley rat liver microsomes at 1 uM preincubated for 5 mins followed by NADPH addition measured up to 45 mins by LC-MS/MS analysis; format: ADME, microsome; conditions: 0.75 h; in short: as §1
in vitro [9] = conditions: human, liver microsomes; remark: listed apart in the source
[10] = target: Lanosterol 14-alpha demethylase (Candida albicans (strain SC5314 / ATCC MYA-2876) (Yeast), UniProt P10613); experiment: Inhibition of Candida albicans CYP51 assessed as reduction in [3-3H]lanosterol 14alpha-demethylation at 0.75 uM preincubated for 60 secs followed by NADPH addition measured after 60 mins by RP-HPLC analysis relative to control; conditions: 1 h
Lanosterol 14-alpha demethylase (Candida albicans (strain SC5314 / ATCC MYA-2876) (Yeast), UniProt P10613), sequence (P10613 whole entry): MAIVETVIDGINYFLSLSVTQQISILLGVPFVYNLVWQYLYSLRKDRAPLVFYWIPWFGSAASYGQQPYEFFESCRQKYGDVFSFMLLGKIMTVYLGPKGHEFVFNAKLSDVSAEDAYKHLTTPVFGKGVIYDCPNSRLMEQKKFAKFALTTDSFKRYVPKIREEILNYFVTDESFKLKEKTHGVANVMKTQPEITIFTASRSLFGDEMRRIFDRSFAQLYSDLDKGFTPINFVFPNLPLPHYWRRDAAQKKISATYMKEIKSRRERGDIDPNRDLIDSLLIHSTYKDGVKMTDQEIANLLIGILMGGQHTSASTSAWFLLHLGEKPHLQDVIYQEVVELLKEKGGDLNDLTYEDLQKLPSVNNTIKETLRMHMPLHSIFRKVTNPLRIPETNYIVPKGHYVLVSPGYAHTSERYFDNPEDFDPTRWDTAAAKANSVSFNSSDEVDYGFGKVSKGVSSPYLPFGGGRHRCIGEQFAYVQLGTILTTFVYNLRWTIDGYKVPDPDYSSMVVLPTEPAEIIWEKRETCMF
In short: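 C. albicans CYP51 expressed in E. coli and purified, 0.5 μM, with 1.0 μM rat NADPH-P450 reductase, dilauroylphosphatidylcholine and isocitrate dehydrogenase/isocitrate regeneration in 50 mM potassium phosphate pH 7.2, 10% glycerol, 0.1% Triton X-100. Substrate 25 μM final; inhibitor:enzyme:substrate 1.5:1:50. 37 °C, started with 100 μM NADPH. Sterols extracted with EtOAc, radio-HPLC. Triplicate, mean ± SD.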

in vitro [11] = conditions: CD-1, mouse, liver microsomes; remark: listed apart in the source
[12] = Lipophilicity, log P of the compound; format: physicochemical; conditions: octanol/water
in vitro [13] = conditions: Sprague-Dawley, rat, liver microsomes; remark: listed apart in the source

SMILES | t1/2 [1] | t1/2 [2] | CLint scaled at 0.75 h, 1 µM (in vitro [3]) | CLhep predicted at 0.75 h, 1 µM (in vitro [4]) | inhibition [5] | CLint scaled at 0.75 h, 1 µM (in vitro [6]) | Kd [7] | t1/2 [8] | CLhep predicted at 0.75 h, 1 µM (in vitro [9]) | inhibition at 0.75 µM [10] | CLhep predicted at 0.75 h, 1 µM (in vitro [11]) | logP [12] | CLint scaled at 0.75 h, 1 µM (in vitro [13])
O=C(N[C@@H](Cn1ccnc1)c1ccc(Cl)cc1Cl)c1ccc(-c2nnc(-c3cc(F)cc(-c4ccccn4)c3)o2)cc1 | 0.217 h | 1.65 h | 55 mL/min/kg | 24 mL/min/kg | 80% | 96.6 mL/min/kg | 61 nM | 1.3 h | 17.3 mL/min/kg | 87% | 34 mL/min/kg | 5.49 | 36 mL/min/kg
O=C(N[C@@H](Cn1ccnc1)c1ccc(Cl)cc1Cl)c1ccc(-c2nnc(-c3cc(F)cc(OCC(F)(F)F)c3)o2)cc1 | 1.85 h | 1.08 h | 84.7 mL/min/kg | 29 mL/min/kg | 51% | 11.3 mL/min/kg | – | 0.933 h | 7.33 mL/min/kg | 65% | 43.6 mL/min/kg | 5.58 | 50.4 mL/min/kg
CS(=O)(=O)c1ccc(-c2nnc(-c3ccc(C(=O)N[C@@H](Cn4ccnc4)c4ccc(Cl)cc4Cl)cc3)o2)cc1Cl | 2.23 h | 1.62 h | 56 mL/min/kg | 42 mL/min/kg | 32% | 9.31 mL/min/kg | – | 0.45 h | 6.45 mL/min/kg | 53% | 34.5 mL/min/kg | 3.83 | 104 mL/min/kg
O=C(N[C@@H](Cn1ccnc1)c1ccc(Cl)cc1Cl)c1ccc(-c2nnc(-c3cccc(-c4ccccn4)c3)o2)cc1 | 1.58 h | 0.6 h | 152 mL/min/kg | 35 mL/min/kg | 34% | 13.1 mL/min/kg | – | 0.683 h | 8.06 mL/min/kg | 77% | 56 mL/min/kg | 5.33 | 68 mL/min/kg
O=C(N[C@@H](Cn1ccnc1)c1ccc(Cl)cc1Cl)c1ccc(-c2nnc(-c3ccc(-c4ccccn4)cc3)o2)cc1 | 1.92 h | 0.95 h | 95 mL/min/kg | 40 mL/min/kg | 23% | 10.8 mL/min/kg | – | 0.5 h | 7.15 mL/min/kg | 66% | 46 mL/min/kg | 5.33 | 94 mL/min/kg
O=C(N[C@@H](Cn1ccnc1)c1ccc(Cl)cc1Cl)c1ccc(-c2nnc(-c3cccc(N4CCOCC4)c3)o2)cc1 | – | – | – | – | 15% | – | – | – | – | 58% | – | 4.45 | –
O=C(N[C@@H](Cn1ccnc1)c1ccc(Cl)cc1Cl)c1ccc(-c2nnc(-c3ccc(N4CCOCC4)cc3)o2)cc1 | – | – | – | – | 3% | – | – | – | – | 29% | – | 4.45 | –
O=C(N[C@@H](Cn1ccnc1)c1ccc(Cl)cc1Cl)c1ccc(-c2nnc(-c3ccc(-c4ccccn4)cc3F)o2)cc1 | 1.38 h | 2.48 h | 36.5 mL/min/kg | 29.7 mL/min/kg | 26% | 15 mL/min/kg | – | 0.9 h | 8.75 mL/min/kg | 61% | 26 mL/min/kg | 5.49 | 51.6 mL/min/kg
O=C(N[C@@H](Cn1ccnc1)c1ccc(Cl)cc1Cl)c1ccc(-c2nnc(-c3cc(-c4ccccn4)ccc3F)o2)cc1 | 2.05 h | 0.383 h | 238 mL/min/kg | 29 mL/min/kg | 24% | 10.2 mL/min/kg | – | 0.95 h | 6.85 mL/min/kg | 83% | 65 mL/min/kg | 5.49 | 49.4 mL/min/kg
O=C(N[C@@H](Cn1ccnc1)c1ccc(Cl)cc1Cl)c1ccc(-c2nnc(-c3ccc(Cl)c(Cl)c3)o2)cc1 | 1.83 h | 0.85 h | 107 mL/min/kg | 35 mL/min/kg | 55% | 11.4 mL/min/kg | – | 0.667 h | 7.39 mL/min/kg | 92% | 49 mL/min/kg | 5.68 | 70 mL/min/kg
O=C(N[C@@H](Cn1ccnc1)c1ccc(Cl)cc1Cl)c1ccc(-c2nnc(-c3cccc(Br)c3)o2)cc1 | 2.2 h | 0.717 h | 126 mL/min/kg | 19 mL/min/kg | 41% | 9.47 mL/min/kg | – | 1.77 h | 6.53 mL/min/kg | 84% | 55 mL/min/kg | 5.4 | 27 mL/min/kg
